# Measurements: ChEMBL document CHEMBL1127054, “3-Aryl-2-(3'-substituted-1',2',4'-oxadiazol-5'-yl)tropane analogues of cocaine: affinities at the cocaine binding site at the dopamine, serotonin, and norepinephrine transporters” (J Med Chem, 1993)
# Assays:
# [1] = molecular target: Monoamine transporters; Norepininephrine & dopamine (Rattus norvegicus) (UniProt P23977+Q9WTR4); experiment: Ratio between norepinephrine and Dopamine transporter; format: protein assay
# [2] = molecular target: Monoamine transporters; serotonin & dopamine (Rattus norvegicus) (UniProt P31652+P23977); experiment: Ratio between serotonin transporter and Dopamine transporter; format: protein assay
# [3] = molecular target: Sodium-dependent dopamine transporter (Rattus norvegicus, UniProt P23977); experiment: Binding affinity towards Dopamine transporter by displacement of [3H]WIN-35428 radioligand from rat brain
# [4] = molecular target: Sodium-dependent serotonin transporter (Rattus norvegicus, UniProt P31652); experiment: Binding affinity towards serotonin transporter by displacement of [3H]- paroxetine radioligand from rat brain
# In short: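 Midbrain tissue (1.5 mg original wet weight) with 0.2 nM [3H]paroxetine in 50 mM Tris, 120 mM NaCl, 5 mM KCl, pH 7.4, for 90 min at room temperature; nonspecific binding defined with 1 μM citalopram. Terminated by filtration through polyethylenimine-soaked GF/B filters with ice-cold buffer washes. Mean ± SE of four triplicate experiments.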
# [5] = molecular target: Norepinephrine transporter (Rattus norvegicus, UniProt Q9WTR4); experiment: Binding affinity towards norepinephrine transporter by displacement of [3H]nisoxetine radioligand from rat brain
# Chain of Norepinephrine transporter (Q9WTR4 whole entry): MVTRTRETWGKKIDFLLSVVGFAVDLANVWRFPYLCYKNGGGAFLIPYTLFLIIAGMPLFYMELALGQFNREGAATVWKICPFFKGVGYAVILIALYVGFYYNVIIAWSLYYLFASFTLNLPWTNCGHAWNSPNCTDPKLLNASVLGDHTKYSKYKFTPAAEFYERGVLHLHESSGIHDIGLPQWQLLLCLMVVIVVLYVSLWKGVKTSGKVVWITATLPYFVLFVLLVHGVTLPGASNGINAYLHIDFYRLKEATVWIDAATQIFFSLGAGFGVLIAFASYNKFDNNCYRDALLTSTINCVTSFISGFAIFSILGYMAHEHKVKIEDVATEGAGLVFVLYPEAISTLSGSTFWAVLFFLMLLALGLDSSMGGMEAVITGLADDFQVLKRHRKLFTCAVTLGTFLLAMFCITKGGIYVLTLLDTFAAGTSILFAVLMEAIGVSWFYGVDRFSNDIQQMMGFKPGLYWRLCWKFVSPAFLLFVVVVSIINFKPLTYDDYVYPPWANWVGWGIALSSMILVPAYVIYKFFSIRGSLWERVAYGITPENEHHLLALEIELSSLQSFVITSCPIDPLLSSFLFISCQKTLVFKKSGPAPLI
# Chain of Sodium-dependent serotonin transporter (P31652 whole entry): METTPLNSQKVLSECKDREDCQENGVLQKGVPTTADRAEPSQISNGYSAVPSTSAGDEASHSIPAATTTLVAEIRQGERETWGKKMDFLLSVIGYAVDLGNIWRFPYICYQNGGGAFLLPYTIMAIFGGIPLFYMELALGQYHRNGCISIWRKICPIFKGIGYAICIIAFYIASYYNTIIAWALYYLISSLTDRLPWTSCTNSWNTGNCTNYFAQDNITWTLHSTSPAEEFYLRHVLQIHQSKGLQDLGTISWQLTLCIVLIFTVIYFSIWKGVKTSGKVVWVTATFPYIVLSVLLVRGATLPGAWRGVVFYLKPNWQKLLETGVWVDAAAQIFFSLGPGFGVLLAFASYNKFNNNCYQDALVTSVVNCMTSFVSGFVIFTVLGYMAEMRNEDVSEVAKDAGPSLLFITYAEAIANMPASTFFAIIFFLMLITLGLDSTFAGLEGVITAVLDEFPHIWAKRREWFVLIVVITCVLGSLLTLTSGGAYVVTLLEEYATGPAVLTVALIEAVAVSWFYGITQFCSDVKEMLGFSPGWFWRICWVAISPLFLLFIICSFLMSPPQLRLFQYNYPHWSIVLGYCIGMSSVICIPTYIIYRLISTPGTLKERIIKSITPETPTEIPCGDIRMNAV
# Chain of Sodium-dependent dopamine transporter (P23977 whole entry): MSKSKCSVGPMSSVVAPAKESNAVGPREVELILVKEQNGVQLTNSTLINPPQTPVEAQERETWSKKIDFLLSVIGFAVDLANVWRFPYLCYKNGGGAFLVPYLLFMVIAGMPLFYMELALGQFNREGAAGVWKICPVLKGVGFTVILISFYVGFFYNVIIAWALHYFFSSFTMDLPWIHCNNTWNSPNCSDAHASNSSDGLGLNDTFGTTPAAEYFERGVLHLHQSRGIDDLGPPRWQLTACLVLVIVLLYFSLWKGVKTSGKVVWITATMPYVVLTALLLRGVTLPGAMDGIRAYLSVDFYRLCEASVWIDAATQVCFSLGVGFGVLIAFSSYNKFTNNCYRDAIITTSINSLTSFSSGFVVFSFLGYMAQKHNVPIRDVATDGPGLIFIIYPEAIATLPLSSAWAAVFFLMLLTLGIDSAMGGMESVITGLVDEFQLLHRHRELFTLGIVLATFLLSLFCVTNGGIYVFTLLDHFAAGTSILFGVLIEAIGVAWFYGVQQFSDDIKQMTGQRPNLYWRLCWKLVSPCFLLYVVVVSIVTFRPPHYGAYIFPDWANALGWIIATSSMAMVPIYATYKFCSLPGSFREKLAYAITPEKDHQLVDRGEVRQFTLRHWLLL
# Chain of Monoamine transporters; serotonin & dopamine (Rattus norvegicus) (P23977 whole entry, looked up): as the sequence (P23977 whole entry) above
# Chain of Monoamine transporters; serotonin & dopamine (Rattus norvegicus) (P31652 whole entry, looked up): as the sequence (P31652 whole entry) above
Structure (SMILES),Ratio [1],Ratio [2],IC50 [3] [nM],IC50 [4] [nM],IC50 [5] [nM]
CN1C2CC[C@@H]1C[C@H](c1ccc(Cl)cc1)C2c1nc(-c2ccccc2)no1 (some centres undefined),151,120,1.62,195,245
Cc1noc(C2C3CC[C@H](C[C@@H]2c2ccccc2)N3C)n1 (stereo in doubt; 6) [listing 1 of 2 here],69,32,,,
Cc1noc(C2C3CC[C@H](C[C@@H]2c2ccccc2)N3C)n1 (stereo in doubt; 7) [listing 1 of 2 here],,,204,29400,35800
CC(C)OC(=O)C1C2CC[C@H](C[C@@H]1c1ccc(Cl)cc1)N2C (some centres undefined),551,,1.41,1400,778
CN1C2CC[C@@H]1C[C@H](c1ccc(Cl)cc1)C2c1nc(-c2ccc(Br)cc2)no1 (some centres undefined),532,31,3.44,106,1830
CN1C2CCC1C(C(=O)Oc1ccccc1)C(c1ccc(Cl)cc1)C2 (centres undefined),1490,,1.99,,2960
CN1C2CC[C@@H]1C[C@H](c1ccc(Cl)cc1)C2c1nc(-c2ccc(Cl)cc2)no1 (some centres undefined),1000,100,4.06,404,4070
Cc1noc(C2C3CC[C@H](C[C@@H]2c2ccccc2)N3C)n1 (stereo in doubt; 7) [listing 2 of 2 here],176,144,,,
Cc1noc(C2C3CC[C@H](C[C@@H]2c2ccccc2)N3C)n1 (stereo in doubt; 5a) [listing 1 of 2 here],79,38,,,
Cc1noc(C2C3CC[C@H](C[C@@H]2c2ccc(Cl)cc2)N3C)n1 (some centres undefined),,,,2580,363
COC(=O)[C@@H]1C2CC[C@H](C[C@@H]1c1ccccc1)N2C,,,,,920
Cc1noc(C2C3CC[C@H](C[C@@H]2c2ccccc2)N3C)n1 (stereo in doubt; 5a) [listing 2 of 2 here],,,100,3830,7880
Cc1noc(C2C3CC[C@H](C[C@@H]2c2ccccc2)N3C)n1 (stereo in doubt; 6) [listing 2 of 2 here],,,1030,33100,71000
Cc1ccc([C@H]2C[C@H]3CCC(C2c2nc(-c4ccccc4)no2)N3C)cc1 (some centres undefined),26,459,2.33,1070,60
Cc1noc(C2C3CC[C@H](C[C@@H]2c2ccccc2)N3C)n1 (stereo in doubt; 8) [listing 1 of 2 here],,,167,40600,6990
CC(C)c1noc(C2C3CC[C@H](C[C@@H]2c2ccc(Cl)cc2)N3C)n1 (some centres undefined),23,577,6,3460,135
Cc1noc(C2C3CC[C@H](C[C@@H]2c2ccccc2)N3C)n1 (stereo in doubt; 8) [listing 2 of 2 here],42,243,,,
Cc1ccc([C@H]2C[C@H]3CCC(C2C(=O)Oc2ccccc2)N3C)cc1 (some centres undefined),1780,,3.27,24500,5830
COc1ccc(-c2noc(C3C4CC[C@H](C[C@@H]3c3ccc(Cl)cc3)N4C)n2)cc1 (some centres undefined),461,186,1.81,337,835
